# Results from ChEMBL document CHEMBL4184322, “Coupling of an Acyl Migration Prodrug Strategy with Bio-activation To Improve Oral Delivery of the HIV-1 Protease Inhibitor Atazanavir” (J Med Chem, 2018).
# Assays:
# [1] = Apparent permeability across basolateral to apical side in human Caco2 cells; format: ADME, cell-based; details: Caco-2
# [2] = Solubility of the compound in acetate buffer at pH 4 at 25 degC by UPLC method; format: physicochemical
# [3] = Half life in rat whole blood at 1 uM after 5 to 90 mins by UPLC-MS/MS method; format: ADME, tissue-based
# [4] = Half life in rat hepatocytes at 1 uM after 5 to 120 mins by UPLC-MS/MS method; format: ADME, cell-based, Hepatocyte
# [5] = Half life of the compound in acetate buffer at pH 4 at 37 degC after 24 hrs by UPLC method; format: physicochemical
# [6] = AUC (0 to 24 hrs) in pentagastrin treated Sprague-Dawley rat at 10 mg/kg, po by UPLC/MS/MS method; format: ADME, organism-based; parameters: dose 10 mg/kg, time < 24 hr, route oral; details: in vivo
# Procedure, shortened: (§1)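 Rat gastric-pH model: gastric pH raised with famotidine or lowered with pentagastrin before oral dosing […] as a suspension in 0.5% methyl cellulose / 99.5% water; plasma atazanavir (parent) AUC0–24 h determined.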
# [7] = AUC (0 to 24 hrs) in famotidine treated Sprague-Dawley rat at 10 mg/kg, po by UPLC/MS/MS method; format: ADME, organism-based; parameters: dose 10 mg/kg, time < 24 hr, route oral; details: in vivo; procedure, shortened: as §1
# [8] = Half life of the compound in phosphate buffer at pH 6.5 at 37 degC after 24 hrs by UPLC method; format: physicochemical
# [9] = Tmax in Sprague-Dawley rat at 3 mg/kg, po after 0.25 to 24 hrs by UPLC/MS/MS method; format: ADME, organism-based; details: in vivo
# [10] = Solubility of the compound in phosphate buffer at pH 6.5 at 25 degC by UPLC method; format: physicochemical
# [11] = system: Rattus norvegicus; test: Cmax in Sprague-Dawley rat at 3 mg/kg, po after 0.25 to 24 hrs by UPLC/MS/MS method; format: ADME, organism-based; parameters: dose 3 mg/kg, route oral; details: in vivo
# [12] = Oral bioavailability in Sprague-Dawley rat at 3 mg/kg after 0.25 to 24 hrs by UPLC/MS/MS method; format: ADME, organism-based; details: in vivo
# [13] = AUC (0 to 24 hrs) in Sprague-Dawley rat at 10 mg/kg, po by UPLC/MS/MS method; format: ADME, organism-based; parameters: dose 10 mg/kg, time < 24 hr, route oral; details: in vivo
# [14] = Half life of the compound in 0.1 N aqueous HCl at pH 1 at 37 degC after 24 hrs by UPLC method; format: physicochemical
# [15] = Solubility of the compound in 0.1 N aqueous HCl at pH 1 at 25 degC by UPLC method; format: physicochemical
# [16] = system: Rattus norvegicus; test: Ratio of AUC in pentagastrin treated Sprague-Dawley rat at 10 mg/kg, po to AUC in famotidine treated Sprague-Dawley rat at 10 mg/kg, po; format: ADME, organism-based; details: in vivo
# Procedure, shortened: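 Oral suspension in 0.5% methyl cellulose / 99.5% water, given to rats whose gastric pH was modulated by pretreatment with pentagastrin or famotidine.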
# [17] = system: Rattus norvegicus; test: AUClast in Sprague-Dawley rat at 3 mg/kg, po after 0.25 to 24 hrs by UPLC/MS/MS method; format: ADME, organism-based; parameters: time 0.25-24 hr, dose 3 mg/kg, route oral; details: in vivo
# [18] = Efflux ratio of apparent permeability across basolateral to apical over apical to basolateral side in human Caco2 cells; format: ADME, cell-based; details: Caco-2
# [19] = Trough concentration in Sprague-Dawley rat at 3 mg/kg, po at 24 hrs by UPLC/MS/MS method; format: ADME, organism-based; details: in vivo, read-out: Cmin
# [20] = system: Rattus norvegicus; test: Oral bioavailability in Sprague-Dawley rat assessed as atazanavir at 3 mg/kg equiv of atazanavir after 0.25 to 24 hrs by UPLC/MS/MS method relative to atazanavir; format: ADME, organism-based; details: in vivo
# [21] = system: Rattus norvegicus; test: AUC (0 to 24 hrs) in Sprague-Dawley rat assessed as atazanavir at 10 mg/kg, po equiv of atazanavir by UPLC/MS/MS method; format: ADME, organism-based; parameters: time < 24 hr, dose 10 mg/kg, route oral; details: in vivo
# [22] = system: Rattus norvegicus; test: AUC (0 to 24 hrs) in pentagastrin treated Sprague-Dawley rat assessed as atazanavir at 10 mg/kg, po equiv of atazanavir by UPLC/MS/MS method; format: ADME, organism-based; parameters: dose 10 mg/kg, time < 24 hr, route oral; details: in vivo
# Procedure, shortened: (§2)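 Rat gastric pH model. Gastric pH was modulated by pretreatment with either pentagastrin or famotidine. Dosing was oral as a suspension in 0.5% methyl cellulose / 99.5% water, with parent AUC0–24 h determined in each arm.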
# [23] = system: Rattus norvegicus; test: Trough concentration in Sprague-Dawley rat assessed as atazanavir at 3 mg/kg, po equiv of atazanavir at 24 hrs by UPLC/MS/MS method; format: ADME, organism-based; details: in vivo; for concentration: read-out: Cmin; for Cmin: BLD = below limit of detection
# [24] = system: Rattus norvegicus; test: Tmax in Sprague-Dawley rat assessed as atazanavir at 3 mg/kg, po equiv of atazanavir after 0.25 to 24 hrs by UPLC/MS/MS method; format: ADME, organism-based; details: in vivo
# [25] = system: Rattus norvegicus; test: Trough concentration in Sprague-Dawley rat assessed as (2S,3S)-3-Amino-1-(2-((S)-2-((methoxycarbonyl)amino)-3,3-dimethylbutanoyl)-1-(4-(pyridin-2-yl)benzyl)hydrazinyl)4-phenylbutan-2-yl (S)-2-((Methoxycarbonyl)amino)-3,3-dimethylbutanoate Dihydrochloride at 3 mg/kg, po equiv of atazanavir at 24 hrs by UPLC/MS/MS method; format: ADME, organism-based; details: in vivo, read-out: Cmin
# [26] = system: Rattus norvegicus; test: Ratio of AUClast in Sprague-Dawley rat at 3 mg/kg, po equiv of atazanavir to AUC in Sprague-Dawley rat assessed as atazanavir at 3 mg/kg, po equiv of atazanavir; format: ADME, organism-based; details: in vivo
# [27] = Apparent permeability across apical to basolateral side in human Caco2 cells; format: ADME, cell-based; details: Caco-2
# [28] = system: Rattus norvegicus; test: (§3) Cmax in Sprague-Dawley rat assessed as (2S,3S)-3-Amino-1-(2-((S)-2-((methoxycarbonyl)amino)-3,3-dimethylbutanoyl)-1-(4-(pyridin-2-yl)benzyl)hydrazinyl)4-phenylbutan-2-yl (S)-2-((Methoxycarbonyl)amino)-3,3-dimethylbutanoate Dihydrochloride at 3 mg/kg, po equiv of atazanavir after 0.25 to 24 hrs by UPLC/MS/MS method; format: ADME, organism-based; parameters: dose 3 mg/kg, route oral; details: in vivo
# [29] = system: Rattus norvegicus; test: Cmax in Sprague-Dawley rat assessed as atazanavir at 3 mg/kg, po equiv of atazanavir after 0.25 to 24 hrs by UPLC/MS/MS method; format: ADME, organism-based; parameters: dose 3 mg/kg, route oral; details: in vivo
# [30] = system: Rattus norvegicus; test: as §3, with “Tmax” for “Cmax”; format: ADME, organism-based; details: in vivo
# [31] = system: Rattus norvegicus; test: as §3, with “AUClast” for “Cmax”; format: ADME, organism-based; parameters: time lower 0.25 hr, dose 3 mg/kg, time upper 24 hr, route oral; details: in vivo
# [32] = system: Rattus norvegicus; test: AUClast in Sprague-Dawley rat assessed as atazanavir at 3 mg/kg, po equiv of atazanavir after 0.25 to 24 hrs by UPLC/MS/MS method; format: ADME, organism-based; parameters: time upper 24 hr, dose 3 mg/kg, time lower 0.25 hr, route oral; details: in vivo
# [33] = system: Rattus norvegicus; test: AUC (0 to 24 hrs) in famotidine treated Sprague-Dawley rat assessed as atazanavir at 10 mg/kg, po equiv of atazanavir by UPLC/MS/MS method; format: ADME, organism-based; parameters: time < 24 hr, dose 10 mg/kg, route oral; details: in vivo; procedure, shortened: as §2
# [34] = Half life of the compound in phosphate buffer at pH 7.4 at 37 degC after 24 hrs by UPLC method; format: physicochemical
# [35] = system: Rattus norvegicus; test: Oral bioavailability in Sprague-Dawley rat assessed as atazanavir at 3 mg/kg equiv of atazanavir after 0.25 to 24 hrs by UPLC/MS/MS method; format: ADME, organism-based; details: in vivo
SMILES,Papp B→A [1] [×10⁻⁶ cm/s],solubility [2] [µg/mL],half-life at 1 µM [3] [h],half-life at 1 µM [4] [h],half-life [5] [h],half-life [8] [h],solubility [10] [µg/mL],half-life [14] [h],solubility [15] [µg/mL],efflux ratio [18],F [20] [%],concentration [23] [nM],Tmax [24] [h],Ratio AUC [26],Papp A→B [27] [×10⁻⁶ cm/s],Cmax [29] [nM],AUClast [32] [µM·h],Cmin [23],also measured
COC(=O)N[C@H](C(=O)N[C@@H](Cc1ccccc1)[C@@H](O)CN(Cc1ccc(-c2ccccn2)cc1)NC(=O)[C@@H](NC(=O)OC)C(C)(C)C)C(C)(C)C [ATAZANAVIR],47,< 1,> 2,0.467,> 500,> 500,< 1,> 500,1690,> 31,–,–,–,–,–,–,–,–,AUC(0-t) at 24 h [6]: 2.46 µM·h; AUC(0-t) at 24 h [7]: 0.005 µM·h; Tmax [9]: 0.5 h; Cmax [11]: 266 nM; bioavailability [12]: 20%; AUC(0-t) at 24 h [13]: 0.24 µM·h; Ratio AUC [16]: 492; AUClast [17]: 0.384 µM·h; concentration at 24 h [19]: 0.25 nM
COC(=O)N[C@H](C(=O)NN(Cc1ccc(-c2ccccn2)cc1)C[C@H](OC(=O)[C@@H](NC(=O)OC)C(C)(C)C)[C@@H](N)Cc1ccccc1)C(C)(C)C.Cl.Cl,34.8,> 400,> 2,1.32,334,6.6,–,376,> 900,15,0.83,–,0.4,4.9,2.3,8,0.016,Bld,–
COC(=O)N[C@H](C(=O)NN(Cc1ccc(-c2ccccn2)cc1)C[C@H](OC(=O)[C@@H](NC(=O)OC)C(C)(C)C)[C@H](Cc1ccccc1)NC(=O)OCOC(=O)[C@@H](N)C(C)C)C(C)(C)C.Cl.Cl,–,> 1500,0.333,< 0.0833,334,6.6,–,> 500,> 1800,–,4.3,–,0.4,–,–,56,0.083,Bld,half-life [34]: 1.8 h
COC(=O)N[C@H](C(=O)N[C@@H](Cc1ccccc1)[C@H](CN(Cc1ccc(-c2ccccn2)cc1)NC(=O)[C@@H](NC(=O)OC)C(C)(C)C)OC(=O)[C@@H](N)C(C)C)C(C)(C)C.Cl.Cl,–,–,–,–,–,–,–,–,–,–,–,–,–,–,–,10,–,Bld,F [35]: 2.2%

# Further lines, with some results ahead:
Papp B→A [1] [×10⁻⁶ cm/s],solubility [2] [µg/mL],half-life at 1 µM [3] [h],half-life at 1 µM [4] [h],half-life [5] [h],half-life [8] [h],solubility [10] [µg/mL],half-life [14] [h],solubility [15] [µg/mL],efflux ratio [18],F [20] [%],concentration [23] [nM],Tmax [24] [h],Ratio AUC [26],Papp A→B [27] [×10⁻⁶ cm/s],Cmax [29] [nM],AUClast [32] [µM·h],Cmin [23],SMILES,also measured
11.4,120,> 2,0.933,> 500,108,10,> 500,> 1100,> 8,75.3,4.5,1.7,3.4,< 1.5,310,1.446,–,COC(=O)N[C@H](C(=O)NN(Cc1ccc(-c2ccccn2)cc1)C[C@H](OC(=O)[C@@H](NC(=O)OC)C(C)(C)C)[C@H](Cc1ccccc1)NC(=O)OC(OC(=O)[C@@H](N)C(C)C)C(C)C)C(C)(C)C.Cl.Cl (stereo partly specified),AUC [21]: 2.093 µM·h; AUC [22]: 1.332 µM·h; concentration [25]: 2 nM; Cmax [28]: 124 nM; Tmax [30]: 1.7 h; AUClast [31]: 0.579 µM·h; AUC [33]: 1.275 µM·h
7.3,> 1430,> 2,0.883,> 500,215,27,> 500,> 500,> 5,8.7,0.3,2.3,50.5,< 1.5,37,0.167,–,COC(=O)N[C@H](C(=O)NN(Cc1ccc(-c2ccccn2)cc1)C[C@H](OC(=O)[C@@H](NC(=O)OC)C(C)(C)C)[C@H](Cc1ccccc1)NC(=O)OC(OC(=O)[C@H](N)C(C)C)C(C)C)C(C)(C)C.Cl.Cl (stereo partly specified),–
–,< 1,< 0.0833,< 0.0833,> 500,120,< 1,> 500,> 1800,–,10.1,0.3,1.3,0.1,–,180,0.194,–,COC(=O)N[C@H](C(=O)NN(Cc1ccc(-c2ccccn2)cc1)C[C@H](OC(=O)[C@@H](NC(=O)OC)C(C)(C)C)[C@H](Cc1ccccc1)NC(=O)OCc1oc(=O)oc1C)C(C)(C)C,–
